# MrgX1 ag: activates human MrgX1 receptor signaling; Q96LB2; MrgX1-HEK293 cells, Fluo-4 calcium fluorescence, agonist mode; active compounds read high; B-score at 10 µM; hit rate 0.44% among 310,000;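 active means calcium response B-score plate-corrected fluorescence ratio at least 3 library SD, with starting fluorescence B-score inside 5 SD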
# Target sequence (Q96LB2 whole entry, looked up): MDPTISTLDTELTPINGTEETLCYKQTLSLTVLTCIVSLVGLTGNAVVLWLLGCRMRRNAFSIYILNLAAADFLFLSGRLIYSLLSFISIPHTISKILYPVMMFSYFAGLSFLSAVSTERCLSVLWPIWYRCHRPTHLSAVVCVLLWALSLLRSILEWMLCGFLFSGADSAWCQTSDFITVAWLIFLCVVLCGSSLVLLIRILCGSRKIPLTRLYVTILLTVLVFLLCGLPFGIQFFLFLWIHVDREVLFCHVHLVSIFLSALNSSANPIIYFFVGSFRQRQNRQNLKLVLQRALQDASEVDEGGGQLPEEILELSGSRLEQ
#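 Assay system: MrgX1-expressing HEK293 cells / Amount: fifteen thousand cells per well / Doses: test compound in the initial addition of three / Timing: cells plated overnight, dye loaded 0.5 h 37 °C, 0.5 h room temperature / Technique: kinetic calcium dye fluorescence, Fluo-4 NW / Control set: positive and negative controls per plate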
# RGS4 pot: potentiators or activators of RGS4; HEK293 M3R/inducible RGS4, carbachol calcium flux Fluo4; active compounds read low; B-score at 10 µM; hit rate 0.92% among 310,000;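 active means B-score of the integrated calcium signal more than 4 SD below the library mean, with starting fluorescence not abnormally high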;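 further: negative B-score means reduced calcium response which marks RGS4 activation or potentiation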
#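 Also added: carbachol at ECmax as muscarinic agonist stimulus; Assay system: HEK293 cells with stable M3R and inducible RGS4; Timing: overnight RGS4 induction, 30 min dye load 37 °C, 20 min compound RT; Measured by: Fluo4-AM (2 µM) calcium-flux fluorescence, kinetic read.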
# MrgX1 PAM: human MrgX1 positive allosteric modulation, primary screen | B-score at 10 µM | AID 588675 | MrgX1-HEK293, Fluo-4 calcium flux, FDSS; active compounds read high | hit rate 0.63% among 310,000 | Q96LB2;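 active means plate-corrected calcium response at least 3 library SD above typical, normal starting fluorescence, not activating the receptor alone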;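 further: compound read alongside a low EC10 to EC30 dose of BAM8-22 agonist; peak minus trough fluorescence over baseline measured at the second addition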
# MrgX1 antagonist: human MrgX1 receptor antagonism, primary screen. Q96LB2. MRGX1-HEK293 calcium flux, Fluo-4, BAM8-22 antagonism; active compounds read low. B-score at 10 µM. hit rate 1.3% among 310,000. AID 588676;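 active means calcium-response B-score plate-corrected more than 3 library SD below zero, starting fluorescence within 5 deviations, no agonist response on first addition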;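 further: peak minus trough fluorescence over baseline after final BAM8-22 challenge near maximal dose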
# RGS4 inh: human RGS4 inhibition; P49798; HEK293 M3R/RGS4 inducible, Fluo-4 calcium flux; active compounds read high; triggered by carbachol at its EC20; B-score at 10 µM; hit rate 0.45% among 310,000; AID 463165;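 active means B-score, a plate-corrected calcium signal, over three deviations above library mean, with baseline fluorescence within five deviations of library mean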;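 further: RGS4 expression induced by doxycycline in cells with stable M3 receptor; B-score is computed from the integrated fluorescence ratio over baseline after carbachol; higher B-score means a larger calcium signal and so more RGS4 inhibition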
# Target sequence (P49798 whole entry, looked up): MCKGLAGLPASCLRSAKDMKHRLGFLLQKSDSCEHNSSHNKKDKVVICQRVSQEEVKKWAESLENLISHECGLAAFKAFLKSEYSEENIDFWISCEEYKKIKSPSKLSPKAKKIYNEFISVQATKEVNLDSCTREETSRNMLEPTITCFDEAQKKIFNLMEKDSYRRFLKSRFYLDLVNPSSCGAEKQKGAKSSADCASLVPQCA
# MrgX1 antag conf: reconfirmed antagonist of human MrgX1 receptor signaling; shares compounds with MrgX1 antagonist; MrgX1-HEK293, BAM8-22 calcium flux, Fluo-4; active compounds read low; remaining BAM8-22 calcium response % of control (active compounds read low), % at 10 µM; hit rate 19% among 2,300; AID 602420;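 active means remaining agonist calcium response no higher than 100% minus 3 SD of agonist-only control wells, with starting fluorescence near control levels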;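 further: agonist BAM8-22 given at a near maximal EC90 to ECmax level; peak minus minimum fluorescence divided by baseline after agonist addition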
# HEK293 Ca flux: counter-screen for MrgX1 antagonists: effect in parental HEK293 cells. Fluo-4 calcium fluorescence, FDSS. shares compounds with MrgX1 antagonist. fluorescence ratio F(max-min)/F0 at 10 µM. hit rate 2% among 4,000;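 active means duplicate-averaged calcium fluorescence ratio at least three times the standard deviation of buffer wells, a nonspecific response in parental cells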
# HEK293 Ca counter: MrgX1 allosteric activator counter-screen hit in parental HEK293 cells. fluorescence ratio F(max-min)/F0 at 10 µM. parental HEK293 calcium flux, Fluo-4 fluorescence ratio; active compounds read high. hit rate 0.4% among 4,000. AID 624114. shares compounds with MrgX1 antagonist;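 active means calcium fluorescence ratio, averaged over duplicates, at least 3 SD of the buffer-well ratio, meaning a nonspecific response in receptor-free cells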;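 further: untransfected parental HEK293 lacking MrgX1 used as counterscreen for MrgX1 allosteric activators; fluorescence change taken during the second addition on a kinetic imager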
# HEK293 Ca cntr2: activity in parental HEK293 cells lacking MrgX1 receptor; shares compounds with MrgX1 antagonist; Fluo-4 calcium fluorescence (FDSS); active compounds read high; fluorescence ratio F(max-min)/F0 at 10 µM; hit rate 8.7% among 4,000;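 active means calcium fluorescence ratio at least three times the spread of buffer wells, meaning a non-specific response in parental cells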
# The depositor's hits bear a star; i = inactive; nt = no result shown. This is a sample that favours compounds with a hit; in the whole collection about 3.5% have one here.
SMILES,MrgX1 ag,RGS4 pot,MrgX1 PAM,MrgX1 antagonist,RGS4 inh,MrgX1 antag conf,HEK293 Ca flux,HEK293 Ca counter,HEK293 Ca cntr2
O=C(c1ccc(Br)o1)N1CCN(C23CC4CC(CC(C4)C2)C3)CC1,i,i,i,-5*,i,i,i,i,i
CCN(C(=O)c1cccc(S(=O)(=O)N2CCCCC2)c1)C1CCS(=O)(=O)C1 (stereo not given),nt,i,nt,nt,i,nt,nt,nt,nt
Fc1ccccc1NC(=S)Nc1ccc(Br)cc1,i,i,i,-6.1*,i,71%*,i,i,i
CC1Cc2ccccc2N1C(=O)CSc1nc2ccccc2n1CC(=O)N1CCOCC1 (stereo not given),i,i,i,-4.6*,i,i,i,i,i
Cc1ccc2c(c1)N(C(=O)CCC(=O)NCCCN1CCN(C)CC1)CCO2,i,i,i,-8.7*,i,i,i,i,i
CC(=O)Nc1ccc(S(=O)(=O)Nc2cc(C)c(-n3nc4ccccc4n3)cc2O)cc1,i,i,i,-5.2*,i,i,i,i,i
Cc1nonc1C1CCCN1C(=O)c1cc(COc2ccc(F)cc2F)on1 (stereo not given),i,i,i,i,i,nt,nt,nt,nt
CC(=O)Nc1ccc(C(=O)CN2CCN(c3ccccc3)CC2)cc1,i,i,i,i,i,nt,nt,nt,nt
COc1ccc(C2SCC(=O)N2CC23CC4CC(CC(C4)C2)C3)cc1 (stereo not given),i,i,i,-5.2*,i,i,i,i,i
CCOC(=O)c1[nH]c(C)c(C(=O)OCc2ccccc2F)c1C,i,i,i,i,i,nt,nt,nt,nt
CCOC(=O)N1CCN(C(=O)NC2CCCCC2)CC1,i,i,i,i,i,nt,nt,nt,nt
Cc1nnc(SCC(=O)N(Cc2ccccc2)C(C)(C)C)[nH]c1=O,i,i,i,-4.6*,i,i,i,i,i
COc1cc(NC(=S)N2CCCCC2C)c(OC)cc1Cl (stereo not given),i,i,i,-6.5*,i,i,i,i,i
COc1ccc(C(O)Cc2nccn2C)cc1 (stereo not given),i,i,i,i,i,nt,nt,nt,nt
CC12CCC(C(=O)N(CC(O)CN3CCCCC3)C1=O)C2(C)C (stereo not given),i,i,i,i,i,nt,nt,nt,nt
Cc1c(CCOC(=O)C23CC4CC(CC(C)(C4)C2)C3)sc[n+]1Cc1ccccc1,i,i,i,i,i,nt,nt,nt,nt
COc1ccc(-c2cc(C(=O)N(C)Cc3cccc(OC)c3OC)c3ccccc3n2)cc1OC,i,i,i,i,i,nt,nt,nt,nt
CC(C)CC(=O)/C(=C/c1ccc(N(C)C)cc1)n1cncn1,i,i,i,i,i,nt,nt,nt,nt
Cc1ccc(C)c(NC(=O)C2CC(=O)N(C3CCCCC3)C2)c1 (stereo not given),i,i,i,i,i,nt,nt,nt,nt
O=C(Nc1cccc(F)c1)Nc1ccnn1C1CCN(C(=O)CCN2CCCO2)CC1,i,i,i,i,i,nt,nt,nt,nt
O=C(CCS(=O)(=O)c1ccc(Br)cc1)N1CCN(c2ccccc2F)CC1,i,nt,i,-5.4*,nt,i,i,i,i
O=C(Nc1ccc(OC(F)(F)F)cc1)Oc1ccccc1N1CCCCC1,i,i,i,-5.4*,i,i,i,i,i
COc1ccc(NC(=O)[C@@H](NC(=O)c2ccccc2F)C(C)C)cc1S(=O)(=O)N1CCOCC1,i,i,i,i,i,nt,nt,nt,nt
S=C(NCc1cccs1)Nc1cccc(Cl)c1,i,i,i,-5.1*,i,i,i,i,i

# High-throughput results from PubChem.
